Experimental data: ChEMBL document CHEMBL1165965, “Synthesis and structure-activity relationships of 1,2,3,4-tetrahydropyrido[2,3-b]pyrazines as potent and selective inhibitors of the anaplastic lymphoma kinase” (Bioorg Med Chem, 2010)

What was measured:
[1] = target: Ribosomal protein S6 kinase alpha-5 (Homo sapiens) (UniProt O75582); assay: Inhibition of RPS6KA5 N-terminal domain1 at 1 uM
[2] = target: Cyclin-dependent kinase-like 3 (Homo sapiens) (UniProt Q8IVW4); assay: Inhibition of CDKL3 at 1 uM
[3] = target: Calcium/calmodulin-dependent protein kinase type II subunit delta (Homo sapiens) (UniProt Q13557); assay: Inhibition of CAMK2D at 1 uM
Procedure, shortened: (§1)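 Ambit KINOMEscan screen at a single concentration across a 250–400 kinase panel, recorded as percent inhibition. Selectivity was expressed as S(90), the fraction of kinases inhibited >90%.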

[4] = system: Epidermal growth factor receptor (Homo sapiens), P00533 [L861Q]; assay: Inhibition of EGFR L861Q mutant at 1 uM; assay type: protein assay
Procedure, shortened: (§2)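 Single-concentration screen using Ambit Bioscience KINOMEscan technology across a panel of 250–400 kinases. Per-kinase inhibition from this screen was summarized as S(90), the fraction of kinases inhibited by more than 90%.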

[5] = target: Tyrosine-protein kinase SYK (Homo sapiens) (UniProt P43405); assay: Inhibition of SYK at 1 uM
[6] = target: Activin receptor type-2A (Homo sapiens) (UniProt P27037); assay: Inhibition of ACVR2A at 1 uM; procedure, shortened: as §1
[7] = target: Macrophage-stimulating protein receptor (Homo sapiens) (UniProt Q04912); assay: Inhibition of MST1R at 1 uM
[8] = target: SRSF protein kinase 2 (Homo sapiens) (UniProt P78362); assay: Inhibition of SRPK2 at 1 uM
[9] = target: T1, Serine/threonine-protein kinase RIO1 (Homo sapiens) (UniProt Q9BRS2); assay: Inhibition of RIOK1 at 1 uM
T1 sequence (whole entry): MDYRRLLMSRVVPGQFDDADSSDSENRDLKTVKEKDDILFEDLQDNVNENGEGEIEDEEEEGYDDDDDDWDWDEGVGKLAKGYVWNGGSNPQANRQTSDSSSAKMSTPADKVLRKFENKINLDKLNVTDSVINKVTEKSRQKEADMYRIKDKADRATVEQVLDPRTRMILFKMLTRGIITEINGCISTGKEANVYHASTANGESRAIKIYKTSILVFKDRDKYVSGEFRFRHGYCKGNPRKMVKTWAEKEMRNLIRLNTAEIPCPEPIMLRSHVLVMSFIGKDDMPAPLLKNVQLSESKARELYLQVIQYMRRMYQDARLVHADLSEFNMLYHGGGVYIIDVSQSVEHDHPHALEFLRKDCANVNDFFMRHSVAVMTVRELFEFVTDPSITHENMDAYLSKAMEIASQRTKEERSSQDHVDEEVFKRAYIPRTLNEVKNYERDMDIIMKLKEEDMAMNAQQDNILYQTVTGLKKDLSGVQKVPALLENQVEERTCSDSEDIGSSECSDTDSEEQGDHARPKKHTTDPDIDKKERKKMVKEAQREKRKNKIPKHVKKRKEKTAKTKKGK

[10] = target: Serine/threonine-protein kinase PLK3 (Homo sapiens) (UniProt Q9H4B4); assay: Inhibition of PLK3 at 1 uM
[11] = target: Serine/threonine-protein kinase PAK 6 (Homo sapiens) (UniProt Q9NQU5); assay: Inhibition of PAK6 at 1 uM
[12] = system: Phosphatidylinositol 4,5-bisphosphate 3-kinase catalytic subunit alpha isoform (Homo sapiens), P42336 [Q546K]; assay: Inhibition of PIK3CA Q546K mutant at 1 uM
[13] = target: Macrophage colony-stimulating factor 1 receptor (Homo sapiens) (UniProt P07333); assay: Inhibition of CSF1R at 1 uM; procedure, shortened: as §2
[14] = target: T2, cGMP-dependent protein kinase 2 (Homo sapiens) (UniProt Q13237); assay: Inhibition of PRKG2 at 1 uM
T2 sequence (whole entry): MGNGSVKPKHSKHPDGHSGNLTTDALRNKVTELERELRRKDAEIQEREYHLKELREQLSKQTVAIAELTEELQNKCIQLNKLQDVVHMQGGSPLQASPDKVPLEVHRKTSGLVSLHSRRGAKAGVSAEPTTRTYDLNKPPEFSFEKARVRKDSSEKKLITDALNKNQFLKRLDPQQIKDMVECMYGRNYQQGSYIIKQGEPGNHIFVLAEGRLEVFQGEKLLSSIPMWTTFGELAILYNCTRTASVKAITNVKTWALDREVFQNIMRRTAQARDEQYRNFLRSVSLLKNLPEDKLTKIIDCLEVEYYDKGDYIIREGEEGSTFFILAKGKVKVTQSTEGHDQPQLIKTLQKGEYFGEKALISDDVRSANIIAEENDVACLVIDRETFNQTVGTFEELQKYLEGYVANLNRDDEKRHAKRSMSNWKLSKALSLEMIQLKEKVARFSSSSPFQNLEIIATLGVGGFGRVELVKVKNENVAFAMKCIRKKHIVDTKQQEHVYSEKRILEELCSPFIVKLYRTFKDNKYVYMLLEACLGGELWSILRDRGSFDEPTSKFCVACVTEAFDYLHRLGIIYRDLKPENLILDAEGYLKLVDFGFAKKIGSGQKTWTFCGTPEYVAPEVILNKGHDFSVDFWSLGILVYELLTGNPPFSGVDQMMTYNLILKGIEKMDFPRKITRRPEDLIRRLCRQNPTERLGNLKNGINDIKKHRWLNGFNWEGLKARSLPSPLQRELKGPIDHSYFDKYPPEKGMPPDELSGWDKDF

[15] = target: T3, Mitogen-activated protein kinase 15 (Homo sapiens) (UniProt Q8TD08); assay: Inhibition of ERK8 at 1 uM
T3 sequence (whole entry): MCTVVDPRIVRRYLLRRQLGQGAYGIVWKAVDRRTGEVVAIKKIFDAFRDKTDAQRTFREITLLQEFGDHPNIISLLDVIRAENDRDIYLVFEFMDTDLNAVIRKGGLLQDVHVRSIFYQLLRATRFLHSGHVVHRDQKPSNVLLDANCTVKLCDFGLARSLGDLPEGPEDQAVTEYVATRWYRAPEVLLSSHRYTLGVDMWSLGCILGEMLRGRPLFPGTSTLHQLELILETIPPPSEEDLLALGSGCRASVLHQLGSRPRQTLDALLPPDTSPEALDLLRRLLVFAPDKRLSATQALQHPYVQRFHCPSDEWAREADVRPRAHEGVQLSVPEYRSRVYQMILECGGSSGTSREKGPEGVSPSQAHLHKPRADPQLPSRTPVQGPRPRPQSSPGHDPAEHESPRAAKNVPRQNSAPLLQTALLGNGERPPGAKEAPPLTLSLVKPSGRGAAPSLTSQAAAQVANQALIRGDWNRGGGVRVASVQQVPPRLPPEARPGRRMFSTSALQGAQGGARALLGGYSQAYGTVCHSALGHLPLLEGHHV

[16] = target: Atypical kinase COQ8A, mitochondrial (Homo sapiens) (UniProt Q8NI60); assay: Inhibition of ADCK3 at 1 uM; procedure, shortened: as §1
Chain of Atypical kinase COQ8A, mitochondrial (Homo sapiens) (Q8NI60 163-647 limits assumed): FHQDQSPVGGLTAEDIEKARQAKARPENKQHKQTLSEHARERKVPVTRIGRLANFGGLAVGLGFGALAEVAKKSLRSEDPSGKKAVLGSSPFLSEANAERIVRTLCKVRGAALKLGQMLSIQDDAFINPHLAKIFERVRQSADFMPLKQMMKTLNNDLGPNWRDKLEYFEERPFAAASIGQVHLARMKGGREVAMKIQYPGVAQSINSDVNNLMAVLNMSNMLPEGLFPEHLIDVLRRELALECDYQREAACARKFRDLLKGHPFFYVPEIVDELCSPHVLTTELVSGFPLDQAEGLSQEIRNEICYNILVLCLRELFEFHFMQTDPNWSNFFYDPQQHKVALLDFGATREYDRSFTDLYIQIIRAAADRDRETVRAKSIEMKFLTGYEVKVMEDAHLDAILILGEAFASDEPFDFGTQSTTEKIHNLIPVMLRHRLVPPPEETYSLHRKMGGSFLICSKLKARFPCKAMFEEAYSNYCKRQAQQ

Chain of Macrophage-stimulating protein receptor (Homo sapiens) (Q04912 25-304 limits assumed): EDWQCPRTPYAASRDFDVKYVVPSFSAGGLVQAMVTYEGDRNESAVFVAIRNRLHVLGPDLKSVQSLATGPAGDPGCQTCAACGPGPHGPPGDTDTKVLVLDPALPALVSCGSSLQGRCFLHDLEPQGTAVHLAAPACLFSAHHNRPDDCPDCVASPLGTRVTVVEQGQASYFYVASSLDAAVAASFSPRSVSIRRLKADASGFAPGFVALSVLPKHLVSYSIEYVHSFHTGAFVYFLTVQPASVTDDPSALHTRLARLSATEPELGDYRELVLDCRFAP
Chain of Macrophage-stimulating protein receptor (Homo sapiens) (Q04912 310-1400 limits assumed): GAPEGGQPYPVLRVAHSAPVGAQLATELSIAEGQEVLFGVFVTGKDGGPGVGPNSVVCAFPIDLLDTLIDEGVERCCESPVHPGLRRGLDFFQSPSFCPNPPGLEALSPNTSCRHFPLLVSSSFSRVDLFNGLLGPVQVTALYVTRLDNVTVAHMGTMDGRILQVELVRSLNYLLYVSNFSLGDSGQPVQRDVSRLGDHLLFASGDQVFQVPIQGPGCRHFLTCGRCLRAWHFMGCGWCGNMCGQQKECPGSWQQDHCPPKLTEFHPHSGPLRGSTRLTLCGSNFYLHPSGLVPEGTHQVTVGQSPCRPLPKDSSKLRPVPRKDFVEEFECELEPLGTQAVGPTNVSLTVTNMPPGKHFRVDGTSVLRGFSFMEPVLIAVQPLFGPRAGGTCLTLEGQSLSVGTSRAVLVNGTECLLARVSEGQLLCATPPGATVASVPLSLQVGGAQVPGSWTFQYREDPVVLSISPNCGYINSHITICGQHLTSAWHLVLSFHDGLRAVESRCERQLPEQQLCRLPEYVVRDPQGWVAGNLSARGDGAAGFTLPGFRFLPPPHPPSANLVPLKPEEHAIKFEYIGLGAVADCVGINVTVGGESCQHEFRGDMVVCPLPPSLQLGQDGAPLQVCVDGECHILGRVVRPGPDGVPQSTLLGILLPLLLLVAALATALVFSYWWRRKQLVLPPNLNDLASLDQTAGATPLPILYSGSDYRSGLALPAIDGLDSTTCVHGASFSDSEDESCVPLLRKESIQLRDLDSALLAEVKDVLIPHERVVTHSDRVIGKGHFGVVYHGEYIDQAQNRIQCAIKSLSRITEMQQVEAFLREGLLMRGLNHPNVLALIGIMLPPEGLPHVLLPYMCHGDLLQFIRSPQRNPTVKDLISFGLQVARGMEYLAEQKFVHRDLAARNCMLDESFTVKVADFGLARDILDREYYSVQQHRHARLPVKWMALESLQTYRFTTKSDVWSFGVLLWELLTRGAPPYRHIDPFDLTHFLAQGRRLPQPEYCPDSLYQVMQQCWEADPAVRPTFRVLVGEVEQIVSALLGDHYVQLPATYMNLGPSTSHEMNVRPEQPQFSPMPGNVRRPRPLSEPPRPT
Chain of Calcium/calmodulin-dependent protein kinase type II subunit delta (Homo sapiens) (Q13557 whole entry): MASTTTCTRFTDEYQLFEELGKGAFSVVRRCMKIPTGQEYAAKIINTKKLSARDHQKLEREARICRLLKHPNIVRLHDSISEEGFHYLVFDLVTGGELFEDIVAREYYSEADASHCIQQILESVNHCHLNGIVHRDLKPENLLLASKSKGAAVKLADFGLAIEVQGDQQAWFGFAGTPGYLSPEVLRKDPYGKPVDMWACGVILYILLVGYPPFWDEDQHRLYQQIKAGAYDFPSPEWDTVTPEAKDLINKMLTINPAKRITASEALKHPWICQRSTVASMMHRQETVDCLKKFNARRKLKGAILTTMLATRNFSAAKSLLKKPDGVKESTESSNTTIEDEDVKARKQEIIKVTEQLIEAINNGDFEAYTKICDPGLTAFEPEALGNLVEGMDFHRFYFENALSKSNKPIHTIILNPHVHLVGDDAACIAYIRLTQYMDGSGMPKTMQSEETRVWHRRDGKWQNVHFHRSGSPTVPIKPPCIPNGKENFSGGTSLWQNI
Chain of Ribosomal protein S6 kinase alpha-5 (Homo sapiens) (O75582 whole entry, looked up, the tested form may be a part): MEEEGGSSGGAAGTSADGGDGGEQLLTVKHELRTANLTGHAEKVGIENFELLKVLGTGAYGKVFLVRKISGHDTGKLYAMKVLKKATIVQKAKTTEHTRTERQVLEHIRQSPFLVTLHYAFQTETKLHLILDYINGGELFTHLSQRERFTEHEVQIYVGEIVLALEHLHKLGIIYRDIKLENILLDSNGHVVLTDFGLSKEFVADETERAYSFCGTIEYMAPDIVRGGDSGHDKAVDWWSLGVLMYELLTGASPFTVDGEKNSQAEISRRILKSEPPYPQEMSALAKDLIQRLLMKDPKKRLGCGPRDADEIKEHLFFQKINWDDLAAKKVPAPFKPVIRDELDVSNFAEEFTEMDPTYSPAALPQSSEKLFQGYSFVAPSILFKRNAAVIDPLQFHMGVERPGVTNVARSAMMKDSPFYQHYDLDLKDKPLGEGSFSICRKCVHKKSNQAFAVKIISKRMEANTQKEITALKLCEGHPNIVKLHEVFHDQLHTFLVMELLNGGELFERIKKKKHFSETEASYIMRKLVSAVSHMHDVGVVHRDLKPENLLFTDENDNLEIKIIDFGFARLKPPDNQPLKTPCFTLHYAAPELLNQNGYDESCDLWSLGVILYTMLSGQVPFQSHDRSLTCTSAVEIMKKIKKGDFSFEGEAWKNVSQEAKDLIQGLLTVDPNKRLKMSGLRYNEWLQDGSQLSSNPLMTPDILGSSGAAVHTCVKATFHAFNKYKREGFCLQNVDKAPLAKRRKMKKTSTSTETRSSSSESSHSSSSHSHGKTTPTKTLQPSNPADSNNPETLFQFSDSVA
Chain of Cyclin-dependent kinase-like 3 (Homo sapiens) (Q8IVW4 whole entry, looked up): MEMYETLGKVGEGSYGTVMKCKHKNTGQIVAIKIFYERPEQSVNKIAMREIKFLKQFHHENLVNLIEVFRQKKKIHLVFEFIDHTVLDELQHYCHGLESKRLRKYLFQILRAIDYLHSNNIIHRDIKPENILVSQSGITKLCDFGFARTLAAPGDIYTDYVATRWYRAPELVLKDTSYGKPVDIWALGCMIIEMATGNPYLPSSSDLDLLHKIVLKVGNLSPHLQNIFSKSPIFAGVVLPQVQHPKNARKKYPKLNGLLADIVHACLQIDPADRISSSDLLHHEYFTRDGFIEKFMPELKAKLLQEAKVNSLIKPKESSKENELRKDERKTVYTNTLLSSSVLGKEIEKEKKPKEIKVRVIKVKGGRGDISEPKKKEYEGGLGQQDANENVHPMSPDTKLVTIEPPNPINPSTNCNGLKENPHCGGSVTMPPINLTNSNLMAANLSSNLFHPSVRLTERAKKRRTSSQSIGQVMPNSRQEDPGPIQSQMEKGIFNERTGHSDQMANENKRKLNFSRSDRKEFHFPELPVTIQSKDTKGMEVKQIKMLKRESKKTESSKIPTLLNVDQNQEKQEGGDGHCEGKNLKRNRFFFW
Chain of Activin receptor type-2A (Homo sapiens) (P27037 whole entry): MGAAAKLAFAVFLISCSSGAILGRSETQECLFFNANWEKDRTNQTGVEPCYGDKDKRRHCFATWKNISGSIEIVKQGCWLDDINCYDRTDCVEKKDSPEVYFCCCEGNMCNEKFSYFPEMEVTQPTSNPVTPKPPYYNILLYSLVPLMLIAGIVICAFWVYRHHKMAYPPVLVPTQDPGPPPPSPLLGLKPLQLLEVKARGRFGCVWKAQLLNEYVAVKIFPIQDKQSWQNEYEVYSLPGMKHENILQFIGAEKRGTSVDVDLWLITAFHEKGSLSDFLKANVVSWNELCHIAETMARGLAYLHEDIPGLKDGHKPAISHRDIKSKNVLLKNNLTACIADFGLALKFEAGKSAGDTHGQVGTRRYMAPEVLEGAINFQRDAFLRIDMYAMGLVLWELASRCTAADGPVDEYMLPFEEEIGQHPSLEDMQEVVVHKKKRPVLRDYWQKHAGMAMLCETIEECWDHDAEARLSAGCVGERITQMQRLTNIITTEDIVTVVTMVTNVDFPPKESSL
Chain of Serine/threonine-protein kinase PAK 6 (Homo sapiens) (Q9NQU5 whole entry, looked up, canonical isoform): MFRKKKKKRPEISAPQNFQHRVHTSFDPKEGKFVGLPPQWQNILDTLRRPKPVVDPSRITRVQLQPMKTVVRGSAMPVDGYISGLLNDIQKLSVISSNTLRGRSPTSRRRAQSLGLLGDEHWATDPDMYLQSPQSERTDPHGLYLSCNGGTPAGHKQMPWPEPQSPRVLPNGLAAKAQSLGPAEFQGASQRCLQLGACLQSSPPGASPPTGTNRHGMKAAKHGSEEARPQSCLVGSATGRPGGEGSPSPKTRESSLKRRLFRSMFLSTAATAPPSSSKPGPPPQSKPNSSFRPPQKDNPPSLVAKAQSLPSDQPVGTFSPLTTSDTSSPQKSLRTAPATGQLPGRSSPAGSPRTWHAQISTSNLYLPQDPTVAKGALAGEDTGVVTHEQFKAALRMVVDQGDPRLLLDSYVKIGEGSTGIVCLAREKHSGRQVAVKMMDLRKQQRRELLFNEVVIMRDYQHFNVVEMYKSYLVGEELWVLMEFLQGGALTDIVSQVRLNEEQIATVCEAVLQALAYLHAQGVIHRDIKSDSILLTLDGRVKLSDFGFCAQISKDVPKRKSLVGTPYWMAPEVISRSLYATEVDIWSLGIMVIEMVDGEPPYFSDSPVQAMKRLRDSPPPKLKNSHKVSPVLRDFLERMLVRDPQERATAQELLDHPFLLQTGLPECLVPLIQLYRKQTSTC

Row | inhibition [1] [%] | inhibition [2] [%] | inhibition [3] [%] | inhibition [4] [%] | inhibition [5] [%] | inhibition [6] [%] | inhibition [7] [%] | inhibition [8] [%] | inhibition [9] [%] | inhibition [10] [%] | inhibition [11] [%] | inhibition [12] [%] | inhibition [13] [%] | inhibition [14] [%] | inhibition [16] [%] | Compound | inhibition [15] [%]
1 | < 50 | < 50 | < 50 | < 50 | < 50 | < 50 | < 50 | < 50 | < 50 | < 50 | < 50 | < 50 | 93 | < 50 | < 50 | CC(=O)N1CCN(c2cc(-c3cnc4c(c3)N(Cc3cc(Cl)ccc3C(F)(F)F)CCN4)ccn2)CC1 | < 50
2 | < 50 | – | < 50 | < 50 | < 50 | < 50 | – | – | < 50 | < 50 | < 50 | – | < 50 | < 50 | < 50 | O=C(O)c1ccc(-c2cnc3c(c2)N(Cc2cc(Cl)ccc2C(F)(F)F)CCN3)cc1 | –
3 | < 50 | – | < 50 | < 50 | < 50 | < 50 | – | – | < 50 | < 50 | < 50 | – | < 50 | < 50 | < 50 | O=C(c1ccc(-c2cnc3c(c2)N(Cc2cc(Cl)ccc2C(F)(F)F)CCN3)cc1)N1CCCCC1 | –
4 | < 50 | < 50 | < 50 | < 50 | < 50 | < 50 | < 50 | < 50 | < 50 | < 50 | < 50 | < 50 | 88 | < 50 | < 50 | CN1CCN(c2ccc(-c3cnc4c(c3)N(Cc3cc(Cl)ccc3C(F)(F)F)CCN4)cn2)CC1 | < 50
5 | < 50 | < 50 | < 50 | < 50 | < 50 | < 50 | < 50 | < 50 | < 50 | < 50 | < 50 | < 50 | < 50 | < 50 | < 50 | CN1CCN(c2ccc(-c3cnc4c(c3)N(Cc3cc(F)ccc3F)CCN4)cn2)CC1 | < 50
6 | < 50 | < 50 | < 50 | < 50 | < 50 | < 50 | < 50 | < 50 | < 50 | < 50 | < 50 | < 50 | 88 | < 50 | < 50 | CN1CCN(c2ccc(-c3cnc4c(c3)N(Cc3cc(Cl)ccc3Cl)CCN4)cn2)CC1 | < 50
7 | < 50 | – | < 50 | < 50 | < 50 | < 50 | – | – | < 50 | < 50 | < 50 | – | 74.2 | < 50 | < 50 | COC1CCN(C(=O)c2ccc(-c3cnc4c(c3)N(Cc3cc(Cl)ccc3C(F)(F)F)CCN4)cc2)CC1 | –
8 | < 50 | < 50 | < 50 | < 50 | < 50 | < 50 | < 50 | < 50 | < 50 | < 50 | < 50 | < 50 | 96 | < 50 | < 50 | CN1CCN(c2ccc(-c3cnc4c(c3)N(Cc3c(F)ccc(F)c3Cl)CCN4)cn2)CC1 | < 50
9 | < 50 | < 50 | < 50 | < 50 | < 50 | < 50 | < 50 | < 50 | < 50 | < 50 | < 50 | < 50 | 99 | < 50 | < 50 | FC(F)(F)c1ccc(Cl)cc1CN1CCNc2ncc(-c3ccnc(N4CCNCC4)c3)cc21 | < 50
10 | < 50 | – | < 50 | < 50 | < 50 | < 50 | – | – | < 50 | < 50 | < 50 | – | 96.6 | < 50 | < 50 | O=C(c1ccc(-c2cnc3c(c2)N(Cc2cc(Cl)ccc2C(F)(F)F)CCN3)cc1)N1CCC(N2CCCC2)CC1 | –
